A selection: hits, their analogues and other compounds. The true share with any hit is near 2.3%.
TAAR1 antagonist: human TAAR1 antagonists, primary screen, Fluo-8 calcium fluorescence, CHO RD-HGA16 cells. actives 1.5% (n = 360,000). Trace amine-associated receptor 1 (Homo sapiens), Q96RJ0. antagonist. inhibition, % at 3 µM. AID 624466, 2012;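 active = inhibition above a per-plate cutoff, the mean inhibition of test compounds on that plate plus 3 SD, cut at about 49% in these data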;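 also: 0% = DMSO plus EC80 beta-PEA response and 100% = DMSO alone without agonist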
Target sequence (Q96RJ0 whole entry, looked up): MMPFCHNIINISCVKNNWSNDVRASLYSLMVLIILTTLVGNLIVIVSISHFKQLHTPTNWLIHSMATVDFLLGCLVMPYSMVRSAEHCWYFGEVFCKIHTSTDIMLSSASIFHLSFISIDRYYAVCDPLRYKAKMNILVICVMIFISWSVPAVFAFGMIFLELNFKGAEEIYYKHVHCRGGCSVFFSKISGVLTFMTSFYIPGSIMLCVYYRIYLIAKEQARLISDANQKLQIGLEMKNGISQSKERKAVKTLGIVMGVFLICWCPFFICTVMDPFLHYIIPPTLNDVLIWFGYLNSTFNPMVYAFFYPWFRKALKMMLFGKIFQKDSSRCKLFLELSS
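test system = CHO RD-HGA16 cells bearing hTAAR1 | replication = singlicate | controls = DMSO-only wells and EC80 β-PEA-stimulated wells | reagent = EC80 β-phenethylamine stimulus | read-out basis = percent inhibition of PEA-evoked calcium signal, max/basal emission ratio | schedule = seeding 17-24 h prior, 75-min 37 °C, 30-min RT dye loading | signal = kinetic Fluo-8 calcium fluorescence measurement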
OXTR agonist: human OXTR agonists, primary screen, fluorescence, CHO-OTR cells, Fluo-8 calcium; Oxytocin receptor (Homo sapiens), P30559; Fluo-8 calcium fluorescence; normalized: DMSO 0%, oxytocin 100%; activation, % at 3 µM; actives 0.32% (n = 320,000);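 active = activation above the mean of all tested compounds plus 3 SD, cutoff set per screening run, cut at about 20% in these data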;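 also: peak over basal fluorescence ratio from a 100 s FLIPR kinetic read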
Target sequence (P30559 whole entry, looked up): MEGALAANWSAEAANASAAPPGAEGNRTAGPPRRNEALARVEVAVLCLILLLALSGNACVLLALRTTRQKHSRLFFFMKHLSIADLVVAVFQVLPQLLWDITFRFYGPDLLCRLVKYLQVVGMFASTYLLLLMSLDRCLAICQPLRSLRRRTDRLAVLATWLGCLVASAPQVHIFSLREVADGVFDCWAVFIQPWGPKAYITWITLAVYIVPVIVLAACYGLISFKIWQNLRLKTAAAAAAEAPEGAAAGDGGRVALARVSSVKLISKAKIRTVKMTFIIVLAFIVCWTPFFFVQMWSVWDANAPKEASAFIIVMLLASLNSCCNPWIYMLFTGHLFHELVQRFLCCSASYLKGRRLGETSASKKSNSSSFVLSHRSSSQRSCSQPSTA
V1aR counter: agonists of human V1a receptor, primary screen, counter-screen for OXTR agonist project, fluorescence, CHO-V1R cells | Vasopressin V1a receptor (Homo sapiens), P37288 | Fluo-8 calcium fluorescence, agonist mode; 0% DMSO, 100% 3 nM vasopressin | activation, % at 3 µM | actives 0.25% (n = 320,000) | AID 2797, 2010;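 active = activation above the mean activation of all tested compounds plus 3 SD, per screening run, cut at about 20% in these data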;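 also: signal is peak over basal fluorescence ratio across a 100 second FLIPR read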
OXTR potentiate: human OXTR potentiators, primary screen, fluorescence, CHO-OTR cells, Fluo-8 calcium. AID 2445, 2010. actives 0.061% (n = 320,000). Fluo-8 calcium fluorescence, potentiator mode; 0% = oxytocin EC15, 100% = EC100. activation, % at 3 µM. Oxytocin receptor (Homo sapiens), P30559;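 active = activation above that plate's cutoff, the mean activation of tested compounds plus 3 SD, cut at about 6.6% in these data, passing the limit was not always enough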;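 also: 100% uses oxytocin at 75 nM as the full agonist control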
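Assay system: CHO cell line stably expressing human OTR. Reagent: EC15 oxytocin agonist. Dosing: single dose, 3.0 µM nominal final compound concentration. Timing: compound 6 min at room temperature before oxytocin, 100 s read. Signal: kinetic Fluo-8 calcium fluorescence. Controls: oxytocin EC15 low and EC100 high.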
TAAR1 ag: human TAAR1 agonists, primary screen, Fluo-8 calcium fluorescence, CHO RD-HGA16 cells; Trace amine-associated receptor 1 (Homo sapiens), Q96RJ0; vehicle wells 0%, saturating PEA agonist 100%; actives 0.99% (n = 360,000); activation, % at 3 µM;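 active = activation above the mean activation of all test compounds in the run plus 3 SD, cut at about 38% in these data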
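Assay system – CHO-derived RD-HGA16 cells with stable Gα16 and human TAAR1 · Compound dosing – one-point dosing at 3 µM (nominal) · Incubation – 17-24 h seeding, 75 min 37 °C dye, 30 min RT · Measured by – kinetic Fluo-8 calcium fluorescence · Control set – DMSO vehicle as 0%, PEA at EC100 as 100% · Repeats – single well for each compound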
TAAR1 nonsel count: nonselective antagonists in TAAR1 counter-screen cells, counter-screen for hTAAR1 antagonist project, cell-based, fluorescence, calcium | shares compounds with TAAR1 antagonist | counterscreen cell line, antagonist mode | inhibition, % at 3 µM | actives 77% (n = 2,400); in the data active = inhibition above about 22%;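 also: CHO-Ga16 host cells stimulated with ATP at an EC80 level; 0% = agonist EC80 plus vehicle and 100% = vehicle without agonist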
TAAR1 antag conf: human TAAR1 antagonists, retest of hits, confirmation, cell-based, fluorescence; shares compounds with TAAR1 antagonist; actives 40% (n = 2,400); inhibition, % at 3 µM; TAAR1-expressing cells, fluorescence antagonist read-out; in the data active = inhibition above about 49%;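 also: CHO-Ga16 host cells challenged with agonist PEA near its EC80; 0% = agonist at EC80 plus vehicle and 100% = vehicle with no agonist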
Ga16 ag counter: calcium activation in Ga16-expressing cells, counter-screen for TAAR1 antagonist project, cell-based, fluorescence; actives 18% (n = 2,400); AID 651953, 2012; shares compounds with TAAR1 antagonist; activation, % at 3 µM; agonist counterscreen; in the data active = activation above about 12%;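 also: 0% = vehicle wells and 100% = saturating stimulus response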
TAAR1 ag count: TAAR1 activation by candidate antagonists – cell-based, fluorescence, counter-screen for TAAR1 antagonist project; shares compounds with TAAR1 antagonist; hTAAR1 cell line, agonist mode; activation, % at 3 µM; actives 2% (n = 2,400); in the data active = activation above about 37%;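 also: CHO cells stably expressing TAAR1 with calcium dye readout; 0% = DMSO vehicle and 100% = full agonist response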
* = called active by the depositor; / = no result shown.

SMILES	TAAR1 antagonist	OXTR agonist	V1aR counter	OXTR potentiate	TAAR1 ag	TAAR1 nonsel count	TAAR1 antag conf	Ga16 ag counter	TAAR1 ag count
O=C(c1cc(-c2ccccc2Cl)nc2ccccc12)N1CCN(c2ccccc2O)CC1	59*	1	-1	-8	14	22*	36	7	6
CCOc1cc(S(=O)(=O)n2nc(C)cc2C)ccc1Br	-6	1	1	-9	0	/	/	/	/
COC(=O)[C@]1(CC(C)C)N[C@H](c2ccc(-c3ccc(F)cc3)cc2)[C@@H]2C(=O)N(C)C(=O)[C@@H]21	22	0	0	-7	14	/	/	/	/
CCC(=O)N1CCCC(C(=O)c2ccc(-c3ccccc3)cc2)C1 (stereo unspecified)	-18	1	1	-4	2	/	/	/	/
Cc1cccc(-n2cc(-c3ccccc3)c3c(N4CCOCC4)ncnc32)c1	60*	-2	-1	-28	4	27*	45	5	6
CNC(=S)N/N=C/c1cc(C)n(-c2ccc(Cl)c(Cl)c2)c1C	70*	3	5	-12	31	28*	62*	30*	59*
CCOC(=O)N1CCN(Cc2nc3ccc([N+](=O)[O-])cc3c(=O)n2-c2ccccc2F)CC1	71*	-1	1	0	19	11	15	4	9
COC(=O)[C@@H](N[C@H](/C=C/c1ccccc1)[C@@H](O)Cc1ccccc1)C(C)C	-4	/	/	/	-3	/	/	/	/
COC(=O)c1cccc(S(=O)(=O)N(Cc2ccco2)Cc2cc3cc(OC)ccc3[nH]c2=O)c1	58*	-2	4	-4	19	24*	59*	10	28
O=S(=O)(Nc1cccc(S(=O)(=O)N2CCCC2)c1)c1cccc(Br)c1	12	2	3	-6	0	/	/	/	/
O=C(c1ccc(Br)cc1)N(c1ccccn1)C1CCCCC1	-10	-2	-1	-12	-5	/	/	/	/
C=CC[C@@H](CC(=O)N[C@@H](CO)Cc1ccccc1)C(=O)N[C@H](COC(=O)[C@@H](CC=C)CC(=O)OC(C)(C)C)Cc1c[nH]c2ccccc12	39	-1	0	-9	4	/	/	/	/
CCOC(=O)C1=C(C)NC(C)=C(C(=O)OCC)C1C(=O)OCC(N)=O	-15	1	0	-2	0	/	/	/	/
Cc1cc(C(=O)Nc2cccc(NC(=O)c3ccco3)c2)ccc1[N+](=O)[O-]	58*	/	/	/	11	14	26	8	4
O=C(C[C@H]1C/C=C\CC[C@H](Cc2ccc(F)cc2)C(=O)OCCNC1=O)NCCO	-3	0	0	4	10	/	/	/	/
CCN=C(NCC)SC1CC(=O)N(c2ccc(OCC)cc2)C1=O (stereo unspecified)	86*	0	3	-7	16	28*	51*	11	11
Cc1ccccc1Cn1cc(NC(=O)c2cc(-c3cccs3)on2)cn1	62*	1	1	-10	27	33*	62*	22*	14
O=C(Nc1c2c(nn1-c1ccccc1)CS(=O)C2)c1ccc(S(=O)(=O)N2CCOCC2)cc1 (stereo unspecified)	51*	1	1	-1	2	5	0	2	7
COc1cccc(C(=O)Nc2ccc3c(c2)CCCN3C(=O)c2cccs2)c1OC	50*	-2	1	-10	2	24*	39	6	8
COc1ccc(NC(=O)CCCCCn2nnc3ccccc3c2=O)cc1	-15	/	/	/	1	/	/	/	/
Cc1c(NC(=O)c2cc(-c3ccccc3)nc3ccccc23)c(=O)n(-c2ccccc2)n1C	59*	-1	-1	-10	14	28*	50*	10	10
Cc1ncc(CO)c2c1Oc1nc(-c3ccccc3F)nc(SCC(=O)N(C)c3ccccc3)c1C2	/	0	1	-14	/	/	/	/	/
C=Cc1cc2c(cc1O)CCC1C2CCC2(C)C(O)CCC12 (stereo unspecified)	58*	/	/	/	8	23*	44	9	7
COC(=O)c1cccc(Nc2nc(-c3cccnc3)nc3ccccc23)c1	67*	-2	-2	-6	17	27*	39	5	5
CCN(CC)C(=S)Nc1ccc2nc3n(c(=O)c2c1)CCCCC3	-20	0	1	-7	1	/	/	/	/
SMILES	TAAR1 antagonist	OXTR agonist	V1aR counter	OXTR potentiate	TAAR1 ag	TAAR1 nonsel count	TAAR1 antag conf	Ga16 ag counter	TAAR1 ag count
O=C(c1cc(-c2cccnc2)nc2ccccc12)N1CCN(S(=O)(=O)c2cccs2)CC1	51*	-1	2	-6	17	22*	34	6	5
O=C(/C=C/c1cc([N+](=O)[O-])ccc1OC(F)F)Nc1cccc(OC(F)F)c1	75*	0	0	-10	5	34*	65*	7	4
NC(=O)c1nsc(C(=O)N(c2ccccc2)C(C(=O)NC2CCCCC2)c2ccc(O)cc2)c1N (stereo unspecified)	64*	-1	1	-28	6	25*	40	6	8
Cc1ccc(S(=O)(=O)N2[C@H](C(C)C)[C@H]3[C@H]4C(=O)N(c5ccccc5)C(=O)[C@H]4CC(=O)[C@H]3[C@@H]2c2ccccc2)cc1	-15	/	/	/	2	/	/	/	/
Cc1ccc([C@@H]2CC=C(C(=O)O)[C@H](c3ccc(Cl)cc3)N2S(=O)(=O)c2ccc(C)cc2)cc1	21	-2	0	-11	4	/	/	/	/
Cc1cccc(N2CCN(C(=O)c3ccccn3)CC2C)c1 (stereo unspecified)	-12	-1	-1	-7	1	/	/	/	/
Fc1ccc2cnc(-c3ccsc3)cc2c1	-19	/	/	/	-3	/	/	/	/
CCc1nc2ccc(C(=O)NCCCn3ccnc3)cn2c1N(CC)CCOC	-10	/	/	/	4	/	/	/	/

Bioassay records: PubChem, The Scripps Research Institute Molecular Screening Center
